Assay results as given in PubChem BioAssay.
Calls of active or inactive are those of the source.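 The calls were made as follows, unless noted: active = visual image review flags a hit and inhibition of aggregation exceeds 20%; inconclusive = visual hit but inhibition at or below 20%; inactive = no hit on visual image review.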

Assays:
[1] = inhibitors of TNFa-induced NFkB p65 translocation, primary screen, imaging, HUVEC, MLSMR starter and 10KST1 sets (AID 438;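 active = inhibition above 20% together with a positive visual image hit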;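 also: compound added about 3h40 before a 20 min TNFalpha stimulation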;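 as to inhibition: signal is the nuclear over cytoplasmic p65 intensity ratio per well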); details: HUVEC TNFa-induced p65 nuclear translocation; cell count: measured here: nuclei count (cytotoxicity indicator), at 2.08 µM; inhibition: at 2 µM, stronger effect = higher value, 0% TNFa-plus-vehicle, 100% no-TNFa wells
[2] = inhibitors of mutant huntingtin aggregation, primary screen, imaging, exon1htt(103Q)mCFP cells, high-content imaging (AID 483); details: exon1htt(103Q)mCFP cell line, aggregate imaging, at 2 µM; inhibition of aggregation: stronger effect = higher value; nuclei count: measured here: cell count, toxicity;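 also: compound exposure lasted 3 days before fixation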;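 as to nuclei count: percent of the per-plate median nuclei count of sample wells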
[3] = inhibitors of E-selectin induction by TNFa, primary screen, imaging, HUVEC, immunofluorescence, MLSMR starter and 10KST1 sets (AID 487;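 active = visually confirmed hit in the image check and inhibition above 20%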;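 as to inhibition: signal is fraction of cell area covered by stained E-selectin grains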;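 as to nuclei count: 100% = median nuclei count of all wells on the same plate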); details: HUVEC TNFalpha-induced E-selectin immunofluorescence imaging, at 2 µM; inhibition: stronger effect = higher value; nuclei count: measured here: cell number, toxicity
[4] = target: Voltage-gated potassium channel subunit beta-2 (Rattus norvegicus) (UniProt P62483); assay: KvBeta enzyme negative modulators, primary screen, biochemical, NADPH fluorescence (AID 622;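 active = fluorescence slope higher than the sample average by over 3 SD, cut at about -0.22 in these data, passing the limit was not always enough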;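 also: slope of raw intensity against log time taken from 70 to 1610 s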); details: recombinant KvBeta, 4-cyanobenzaldehyde reduction, at 10 µM, stronger effect = higher value
[5] = target: Voltage-gated potassium channel subunit beta-2 (Rattus norvegicus) (UniProt P62483); assay: KvBeta positive modulators, primary screen, biochemical, NADPH fluorescence (AID 623;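 active = NADPH fluorescence slope more negative than the mean of all samples by about 3 SD, 99.7% confidence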;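 also: fluorescence intensity change per second fitted from 20 to 320 s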); details: Recombinant KvBeta, NADPH fluorescence decrease slope, 10 min; at 10 µM; stronger effect = lower value
[6] = target: Muscarinic acetylcholine receptor M4 (Homo sapiens) (UniProt P08173); assay: compounds altering M4/GIRK thallium flux, either direction, primary screen, M4 allosteric agonist project, cell-based, HEK293 M4/GIRK, BTC-AM (AID 625;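 active = fluorescence slope after compound addition differing from the mean of all tested samples at 99.7% confidence, mostly higher but some lower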;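 also: thallium influx through GIRK channels coupled to M4 in HEK293 cells with BTC-AM dye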); details: at 10 µM, actives lie on both sides
In short: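 Material – HEK293 cells with M4 receptor and GIRK channels · Buffer or medium – pH 7.3 thallium assay buffer · Doses – one dose, 10 µM final · Timing – cells overnight at 37 °C, BTC-AM loading 1 h, reads 2 min total · Measured by – kinetic fluorescence with BTC-AM dye · Controls – carbachol and DMSO controls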

[7] = inhibitors of Sendai virus-induced IRF3 signaling, primary screen, TLR/RLR signaling modifier project, cell-based, Sendai virus stimulus, luciferase, 10K MLSCN set (AID 602276;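 active = inhibition at or above 50% at 10 µM; inactive = inhibition below 50%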;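 also: firefly luciferase from ISG56 promoter only with Renilla not read in this screen; 0% = Sendai virus plus DMSO and 100% = medium plus DMSO without virus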); details: HEK293 RL24 IRF3 luciferase reporter, at 10 µM, stronger effect = higher value
[8] = inhibitors of poly I:C-induced TLR3 signaling, primary screen, cell-based, poly I:C stimulus, luciferase, 10K MLSCN set (AID 602277;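 active = inhibition of the reporter signal at or above 50%; inactive = inhibition below 50%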); details: HEK293-TLR3 RL24 IRF3 luciferase reporter, at 10 µM, stronger effect = higher value

Sequence of Voltage-gated potassium channel subunit beta-2 (Rattus norvegicus) (P62483 whole entry, looked up): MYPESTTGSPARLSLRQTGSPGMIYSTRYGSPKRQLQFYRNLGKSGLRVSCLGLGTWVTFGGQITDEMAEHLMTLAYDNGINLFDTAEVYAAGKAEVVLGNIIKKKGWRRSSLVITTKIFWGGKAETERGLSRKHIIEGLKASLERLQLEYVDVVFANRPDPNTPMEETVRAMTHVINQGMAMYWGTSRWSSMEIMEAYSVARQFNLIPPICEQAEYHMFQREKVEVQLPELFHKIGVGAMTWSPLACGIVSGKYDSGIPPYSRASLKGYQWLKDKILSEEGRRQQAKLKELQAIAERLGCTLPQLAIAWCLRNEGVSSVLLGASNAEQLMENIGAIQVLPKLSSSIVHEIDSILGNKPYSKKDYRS
Sequence of Muscarinic acetylcholine receptor M4 (Homo sapiens) (P08173 whole entry, looked up): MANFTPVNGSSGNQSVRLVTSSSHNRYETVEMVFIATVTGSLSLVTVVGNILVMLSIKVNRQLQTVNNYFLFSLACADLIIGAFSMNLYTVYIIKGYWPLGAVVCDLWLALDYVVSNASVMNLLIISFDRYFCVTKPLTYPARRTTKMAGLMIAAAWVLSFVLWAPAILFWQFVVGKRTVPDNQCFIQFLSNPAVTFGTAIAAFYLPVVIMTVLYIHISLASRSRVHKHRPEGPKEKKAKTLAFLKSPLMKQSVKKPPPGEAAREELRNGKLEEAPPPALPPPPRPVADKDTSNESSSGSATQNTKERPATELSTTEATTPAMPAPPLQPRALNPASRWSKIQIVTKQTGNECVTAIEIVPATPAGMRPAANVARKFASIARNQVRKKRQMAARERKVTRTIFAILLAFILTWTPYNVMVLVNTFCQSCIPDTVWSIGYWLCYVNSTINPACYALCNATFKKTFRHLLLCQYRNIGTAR

Structure (SMILES) | cell count [1] | inhibition [1] | inhibition of aggregation [2] | nuclei count [2] [%] | inhibition [3] | nuclei count [3] [%] | fluorescence slope [4] | NADPH fluorescence slope [5] | fluorescence slope [6] | inhibition [7] | inhibition [8]
COc1ccccc1Nc1nc(N)nc(CN2CCN(c3ccccc3F)CC2)n1 | 561 | -12.1% (inactive) | -5.7% (inactive) | 97.3 | 25.3% (inactive) | 97.6 | -0.571 (inactive) | -2.2e-05 (inactive) | 0.00301 (inactive) | -5.08% (inactive) | -10.4% (inactive)
CCN(c1ccccc1)S(=O)(=O)c1ccc(F)cc1C | 207 | 4.7% (inactive) | -4.7% (inactive) | 66.7 | -11.8% (inactive) | 119 | -0.58 (inactive) | -2.3e-05 (inactive) | 0.00509 (inactive) | 12.3% (inactive) | 22.6% (inactive)
Cc1noc(C)c1S(=O)(=O)Nc1c(C)n(C)n(-c2ccccc2)c1=O | 410 | 2.5% (inactive) | 33.5% (inactive) | 84.8 | -5.4% (inactive) | 96 | -0.472 (inactive) | 1.2e-05 (inactive) | 0.00591 (inactive) | 13.8% (inactive) | 22.3% (inactive)
Cc1ccccc1NC(=O)C1CCC(C)(C(=O)O)C1(C)C (stereo not drawn) | 485 | 3.5% (inactive) | 1.6% (inactive) | 94.4 | -269% (inactive) | 109 | -0.581 (inactive) | 1.1e-05 (inactive) | 0.00574 (inactive) | -5.54% (inactive) | 8.98% (inactive)
Cn1cccc1C1NC(=O)c2c(sc3c2CCC(C(C)(C)C)C3)N1 (stereo not drawn) | 495 | 1.7% (inactive) | -10.6% (inactive) | 93 | -107% (inactive) | 127 | -0.19 (inactive) | -1.5e-05 (inactive) | 0.00584 (inactive) | -3.95% (inactive) | -48.7% (inactive)
Cc1cc(NC(=O)NC(=O)c2cccc(OC(F)(F)C(F)F)c2)n[nH]1 | 520 | -14% (inactive) | -5.5% (inactive) | 76.8 | -45% (inactive) | 102 | -0.539 (inactive) | 0.000153 (inactive) | 0.00729 (inactive) | -14.7% (inactive) | -48.5% (inactive)
COCC(=O)N(Cc1nc2ccccc2c(=O)[nH]1)Cc1cccs1 | 608 | -5.4% (inactive) | -6.1% (inactive) | 105 | -64.2% (inactive) | 114 | -0.557 (inactive) | -3e-05 (inactive) | 0.00566 (inactive) | 20.3% (inactive) | 22.3% (inactive)
CCCn1c(SCC(=O)Nc2cc(C)on2)nc2c1c(=O)n(C)c(=O)n2C | 400 | 6.8% (inactive) | 3.2% (inactive) | 95.2 | -36.6% (inactive) | 152 | -0.551 (inactive) | -2.8e-05 (inactive) | 0.00431 (inactive) | -5.89% (inactive) | 0.557% (inactive)
Cc1ccccc1NC(=O)C1Cc2ccccc2C(=O)O1 (stereo not drawn) | 193 | -5.8% (inactive) | -4.8% (inactive) | 76.3 | 20.2% (inactive) | 79.8 | -0.529 (inactive) | -3.3e-05 (inactive) | 0.00563 (inactive) | -9.01% (inactive) | -31.6% (inactive)
O=C1c2ccccc2-c2nc3ncnn3c(-c3ccccc3)c21 | 377 | -7.8% (inactive) | -4.5% (inactive) | 83.8 | -6.8% (inactive) | 107 | -0.432 (inactive) | -0.000383 (inactive) | 0.00449 (inactive) | -11.4% (inactive) | 1.41% (inactive)
O=C(COc1ncnc2ccccc12)NCc1ccc2c(c1)OCO2 | 345 | -1.6% (inactive) | -8.2% (inactive) | 101 | -38.6% (inactive) | 105 | -0.584 (inactive) | -5e-06 (inactive) | 0.00352 (inactive) | 15.1% (inactive) | 16.2% (inactive)
CSC1CCCCC1(O)CSc1nc2c(cc1C#N)CCCC2 (stereo not drawn) | 306 | -7.4% (inactive) | 9% (inactive) | 87 | -111% (inactive) | 78.9 | -0.411 (inactive) | 1e-05 (inactive) | 0.00633 (inactive) | 21.3% (inactive) | 13.8% (inactive)
CCSc1nc2c(c(=O)n(C)c(=O)n2C)n1Cc1ccc(Cl)cc1 | 440 | 3.3% (inactive) | 0.4% (inactive) | 106 | -15.6% (inactive) | 112 | -0.527 (inactive) | -4.7e-05 (inactive) | 0.00489 (inactive) | 11.8% (inactive) | 4.67% (inactive)
CN(C(=O)c1ccccn1)c1nnc(-c2ccncc2)s1 | 551 | 5% (inactive) | -7.6% (inactive) | 111 | -35.7% (inactive) | 109 | -0.267 (inactive) | -1.3e-05 (inactive) | 0.00597 (inactive) | 6.96% (inactive) | -3.15% (inactive)
O=C(NC1CCCCC1)C(c1ccco1)N(Cc1cccnc1)C(=O)C1COc2ccccc2O1 (stereo not drawn) | 509 | -13.1% (inactive) | -14.5% (inactive) | 111 | -4.6% (inactive) | 198 | -0.607 (inactive) | -1e-05 (inactive) | 0.00322 (inactive) | 22.1% (inactive) | 35.6% (inactive)
O=C(Cn1cnc2sc(-c3ccccc3)cc2c1=O)N1CCOCC1 | 353 | 6.9% (inactive) | 15.6% (inactive) | 98.1 | -123% (inactive) | 114 | -0.445 (inactive) | -4.1e-05 (inactive) | 0.00489 (inactive) | 6.22% (inactive) | -5.03% (inactive)
O=C(Nc1ccc(F)cc1)c1cccc2c1C(=O)N(Cc1ccccn1)C2 | 811 | 2.1% (inactive) | 4.1% (inactive) | 98.1 | -108% (inactive) | 126 | -0.576 (inactive) | -3e-05 (inactive) | 0.00591 (inactive) | 0.0917% (inactive) | -22.2% (inactive)
CCOCCCNC(=O)C1CCN(C(=O)Nc2ccc(Cl)cc2)CC1 | 437 | -5% (inactive) | -2.7% (inactive) | 106 | -40.5% (inactive) | 90.7 | -0.324 (inactive) | -6.3e-05 (inactive) | 0.00707 (inactive) | 10.2% (inactive) | 21.5% (inactive)
Cc1noc(C)c1S(=O)(=O)N1CCC(C(=O)Nc2ccccn2)CC1 | 281 | -5.2% (inactive) | -0.6% (inactive) | 96.1 | -46% (inactive) | 128 | -0.404 (inactive) | 3.5e-05 (inactive) | 0.00606 (inactive) | 13.8% (inactive) | 21.1% (inactive)
O=C(O)C1CC(=O)N(c2ccc(OCc3c(F)cccc3Cl)cc2)C1 (stereo not drawn) | 571 | -18.3% (inactive) | -13% (inactive) | 100 | -18.6% (inactive) | 116 | -0.568 (inactive) | -2.6e-05 (inactive) | 0.0057 (inactive) | 4.5% (inactive) | 17.3% (inactive)
Cc1ccccc1CSCC(=O)c1c(N)n(C)c(=O)n(C)c1=O | 395 | 2.8% (inactive) | -5.9% (inactive) | 96.5 | 34.1% (inactive) | 103 | -0.475 (inactive) | 3.9e-05 (inactive) | 0.00961 (inactive) | -5.02% (inactive) | -20.8% (inactive)
O=c1cc(-c2ccc(Cl)cc2)[nH][nH]1 | 523 | -2.4% (inactive) | 10.1% (inactive) | 104 | 54.7% (inactive) | 47.1 | -0.27 (inactive) | -4.3e-05 (inactive) | 0.00862 (inactive) | 15.8% (inactive) | -16.8% (inactive)
CCOC(=O)C1CCCN(Cc2nc(N)nc(Nc3ccccc3)n2)C1 (stereo not drawn) | 741 | -4.7% (inactive) | -2.7% (inactive) | 104 | -49.1% (inactive) | 106 | -0.57 (inactive) | -4.6e-05 (inactive) | 0.0052 (inactive) | 22.1% (inactive) | 16.8% (inactive)
c1ccc2c3nnc4n(c-3nc2c1)CCCS4 | 472 | 4.1% (inactive) | 0.4% (inactive) | 101 | 17.9% (inactive) | 112 | -0.444 (inactive) | -2.5e-05 (inactive) | 0.00387 (inactive) | -12.6% (inactive) | -19.6% (inactive)
Cn1c(=O)[nH]c(=O)c2c1nc(N1CCNCC1)n2Cc1cccc2ccccc12 | 387 | 1.1% (inactive) | 13.1% (inactive) | 99.6 | -83.1% (inactive) | 106 | -0.59 (inactive) | -5.5e-05 (inactive) | 0.00615 (inactive) | 13.2% (inactive) | 28.8% (inactive)
COc1ccccc1C(=O)Nc1ccc(N2CCN(S(C)(=O)=O)CC2)cc1 | 320 | -6.8% (inactive) | 7% (inactive) | 127 | 18.3% (inactive) | 116 | -0.242 (inactive) | -2.5e-06 (inactive) | 0.00706 (inactive) | -8.58% (inactive) | -50.2% (inactive)
CC1=CC=CC2=NC(=O)CC(C)(C(=O)N(CC(=O)NC(C)C)C3CCCC3)N12 (stereo not drawn) | 668 | -4.9% (inactive) | -31.9% (inactive) | 107 | 71.9% (active) | 102 | -0.405 (inactive) | 6.3e-05 (inactive) | 0.00619 (inactive) | 4.96% (inactive) | 6.2% (inactive)
Cc1nnc(SCc2cnc(-c3ccccc3)o2)[nH]c1=O | 332 | -2.2% (inactive) | 12.4% (inactive) | 92.7 | -82.5% (inactive) | 118 | -0.591 (inactive) | -1.9e-05 (inactive) | 0.00323 (inactive) | 10.2% (inactive) | 12.4% (inactive)
